IMP-1 inhibitor: IMP-1 metallo-beta-lactamase inhibitors, primary screen, biochemical, epi-absorbance readout, Pseudomonas aeruginosa enzyme; metallo-beta-lactamase IMP-1 (Pseudomonas aeruginosa); purified IMP-1, nitrocefin hydrolysis, epi-absorbance fluorescence; inhibition, % at 5.6 µM; hit rate 0.45% among 290,000; AID 1556, 2009;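 active = inhibition above the mean plus 3 SD of all compounds in the same screening run, cut at about 4.5% in these data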;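 also: 0% = IMP-1 with DMSO and 100% = DMSO wells lacking enzyme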
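Assay system: purified recombinant IMP-1 beta-lactamase. Input: IMP-1 0.2 nM before substrate addition. Buffer or medium: Zinc- and detergent-supplemented HEPES buffer, pH 7.1. Schedule: 25 °C, 15 min preincubation, 25 min reaction. Signal: Epi-absorbance fluorescence, 480 nm excitation, 530 nm emission. Evaluation: percent inhibition from optical density relative to buffer-blank wells.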
Neddylation inh: inhibitors of cullin neddylation, primary screen, biochemical, TR-FRET, uHTS, NAE and Ubc12. NEDD8-conjugating enzyme Ubc12 (Homo sapiens) + NEDD8-activating enzyme E1 regulatory …. calls only at 25 µM. hit rate 0.58% among 360,000. AID 651699, 2012; in the data active = inhibition above about 36%
VIM-2 inhibitor: VIM-2 metallo-beta-lactamase inhibitors, primary screen, biochemical, epi-absorbance readout, Pseudomonas aeruginosa enzyme. inhibition, % at 5.6 µM. purified VIM-2, nitrocefin hydrolysis, epi-absorbance fluorescence. AID 1527, 2009. hit rate 0.89% among 290,000;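 active = inhibition above the mean of all tested compounds plus 3 SD, cutoff set per screening run, cut at about 7.5% in these data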;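 also: red hydrolysis product quenches plate fluorescence so inhibitors raise well fluorescence; 0% = enzyme with DMSO and 100% = DMSO without enzyme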
procasp7 counter: procaspase-7 activators, primary screen, counter-screen for procaspase-3 activator project, biochemical, absorbance, HTS, human; Caspase-7 (Homo sapiens), P55210; AID 463210, 2010; recombinant procaspase-7, Ac-DEVD-pNA absorbance 405 nm; D23A/D198A/D206A triple mutant, cannot self-cleave; scale: DMSO 0, 5 µM enzyme 100; hit rate 0.093% among 330,000; activation, % at 8.5 µM;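 active = percent activation above the screen-wide mean plus 3 SD, cut at about 25% in these data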
Target sequence (P55210 whole entry D23A/D198A/D206A): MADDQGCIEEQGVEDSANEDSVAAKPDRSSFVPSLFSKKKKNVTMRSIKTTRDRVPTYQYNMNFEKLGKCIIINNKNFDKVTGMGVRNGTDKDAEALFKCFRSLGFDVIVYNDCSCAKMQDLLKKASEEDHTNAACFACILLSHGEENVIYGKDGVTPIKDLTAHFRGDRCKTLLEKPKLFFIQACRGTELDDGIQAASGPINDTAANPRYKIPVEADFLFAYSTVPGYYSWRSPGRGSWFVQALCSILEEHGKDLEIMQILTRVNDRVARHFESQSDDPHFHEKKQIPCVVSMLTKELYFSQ
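System: Uncleavable procaspase-7 mutant enzyme; Amount: 2 µM procaspase-7 mutant as dispensed; Schedule: 1 h compound preincubation, 2 h substrate cleavage, 25 °C; Measured by: 405 nm absorbance of p-nitroaniline; Evaluation: percent activation from buffer-corrected 0–120 min absorbance change; Control set: low DMSO alone, high DMSO plus 5 µM PC-7.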
proCasp3 act: activators of human procaspase-3 D3A mutant, primary screen, biochemical, absorbance, PC-3 D3A mutant, single concentration | recombinant procaspase-3 D3A, Ac-DEVD-pNA absorbance 405 nm | activation, % at 8.5 µM | hit rate 0.11% among 330,000 | AID 463141, 2010;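 active = activation above the mean of all tested compounds plus 3 SD, cut at about 21% in these data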;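 also: 0% = DMSO alone and 100% = DMSO wells spiked with extra 5 µM PC-3 D3A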
Target sequence (P42574 whole entry D9A/D28A/D175A): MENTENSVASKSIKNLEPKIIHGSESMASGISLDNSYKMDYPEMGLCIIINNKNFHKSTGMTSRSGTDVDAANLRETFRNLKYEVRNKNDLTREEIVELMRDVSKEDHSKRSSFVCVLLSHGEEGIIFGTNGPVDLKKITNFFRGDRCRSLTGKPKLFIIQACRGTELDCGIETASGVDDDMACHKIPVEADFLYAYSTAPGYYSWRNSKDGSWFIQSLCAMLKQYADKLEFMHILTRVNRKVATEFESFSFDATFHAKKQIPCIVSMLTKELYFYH
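Test system: Procaspase-3 D3A mutant, all three cleavage aspartates alanine | Dosing: Single dose, 8.5 µM nominal compound, 0.8% DMSO | Schedule: 1 h preincubation, 2 h reaction | Technique: 405 nm absorbance of p-nitroaniline, reads at 0 and 120 min | Repeats: One well per compound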
PolyA inh: polyadenylation inhibitors in yeast reporter cells, primary screen, luminescence, S. cerevisiae; S. cerevisiae SKY197-pL101 polyadenylation reporter, beta-gal luminescence; efflux-impaired pdr1/pdr3 knockout yeast; score 100 = 6 SD above DMSO; activity score, % at 12 µM; hit rate 0.02% among 300,000;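 active = lowest replicate activity score at least 50, where 100 means six control SD above control mean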;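 also: yeast exposed to compound for 9 h at 30 °C; higher score means more reporter readthrough which indicates perturbed polyadenylation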
* = called active by the depositor; i = inactive; ? = inconclusive; / = no result given; + = active, no number. This is a sample that favours compounds with a hit; in the whole collection about 1.7% have one here.

SMILES	IMP-1 inhibitor	Neddylation inh	VIM-2 inhibitor	procasp7 counter	proCasp3 act	PolyA inh
CCN(CC)CCNC(=O)c1c(O)c2cccc3c2n(c1=O)CCC3	-6	i	11*	/	/	1
COc1ccc(NC(=O)N[C@@H](CCSC)C(=O)O)cc1OC	-2	i	-3	2	2	-9
O=C(CCN1C(=O)C2C3C=CC(C4CC34)C2C1=O)Nc1ccc(Cl)cc1O (stereo unspecified)	13*	i	-3	5	-2	7
O=C(Cc1ccc(-n2c(=O)c3ccccc3n(Cc3ccccc3Cl)c2=O)cc1)NCC1CCCO1 (stereo unspecified)	4.8*	i	-1	1	-2	23
Cc1ncsc1CCOC(=O)c1cccc([N+](=O)[O-])c1	-2	i	2	3	-5	-3
CNC(=O)c1c(O)c2cccc3c2n(c1=O)CCC3	-3	i	9.5*	/	/	7
O=C(CSC1=Nc2ccccc2C2=NC(CC(=O)N3CCN(c4ccccc4)CC3)C(=O)N12)NCC1CCCO1 (stereo unspecified)	-4	i	-5	2	-4	2
Cc1cc(Nc2ccc(Br)cc2)n2nc(C)nc2n1	-3	i	5	-2	-2	-6
CC(C)N1C/C(=C/c2cccnc2)C(=O)/C(=C/c2cccnc2)C1	1	i	-5	/	/	/
O=C(c1ccccc1)c1ccc(O)cc1O	12*	i	7	-6	-5	12
C=CCSc1nc(N)c2c3c(sc2n1)CN(C)CC3	-2	i	0	-14	-3	27
O=C(O)c1ccc(SCc2cnc(Cl)s2)cc1	-2	i	-1	3	2	61*
CC(C)OC(=O)C[N+](C)(C)CCN1C(=O)C2C(c3ccccc3)C=CC(c3ccccc3)C2C1=O (stereo unspecified)	13*	i	1	4	-1	11
COc1ccc(OC)c(C(=O)CC2OC(=O)c3ccccc32)c1 (stereo unspecified)	-4	i	-1	3	-2	3
COC(=O)c1ccc(SCc2cnc(Cl)s2)cc1	-4	i	-3	2	1	-5
Cn1c(OCc2cccnc2)nc2c1c(=O)n(Cc1ccccc1)c(=O)n2C	-2	i	8.7*	6	3	-2
COc1ccc(N2CCc3c(C)nc4c(OC)cccc4c32)cc1	-2	i	12*	-2	-2	7
CCc1cccc(N(C(=O)c2csnn2)C(C(=O)NC2CCCCC2)c2ccncc2)c1 (stereo unspecified)	-4	i	-3	6	1	1
O=C(O)c1cccc2c1C(=O)c1ccccc1C2=O	-1	i	3	0	-3	7
O=C(O)CC12CSc3[nH]c(=O)sc3C1c1ccccc1OC2=O (stereo unspecified)	6.4*	/	1	-6	0	-6
Cn1c(C(=O)NCCN2CCN(c3ccccc3F)CC2)cc2c(=O)n(C)c3ccccc3c21	-1	i	8.8*	-7	11	-7
COc1ccc(Nc2nnc(-c3ccncc3)s2)cc1Cl	17*	i	1	0	2	-12
O=C(c1nn2c(C(F)(F)F)cc(-c3ccccc3)nc2c1Cl)N1CCN2CCCC2C1 (stereo unspecified)	-1	i	9.1*	/	/	-8
Cc1ccsc1/C=C1/SC(N2CC(C)OC(C)C2)=NC1=O (stereo unspecified)	-2	i	1	-3	1	-13
Cc1ccc(-c2ccc(CCC(=O)O)n2CC(=O)O)cc1	-2	+	-1	-12	-9	8
SMILES	IMP-1 inhibitor	Neddylation inh	VIM-2 inhibitor	procasp7 counter	proCasp3 act	PolyA inh
CCOC(=O)N1CCN(S(=O)(=O)c2ccc(OCC(=O)OC)c(Cl)c2)CC1	5.0*	i	-1	-5	2	-15
Clc1cccc(Cl)c1CSc1nnc([C@@H]2CCCN2)o1	5.0*	i	1	-9	1	-5
O=c1c2[nH]c3ccccc3c2ncn1Cc1cccnc1	-2	i	-2	/	/	5
CSc1ccc2nnc(-c3cccc(F)c3)n2n1	0	i	10.0*	-5	4	-13
CCOC(=O)C1CSc2[nH]c(=O)sc2C1c1ccccc1 (stereo unspecified)	-3	i	1	-7	-11	3
COc1ccc2[nH]c(=O)c(-c3nnn(-c4ccc(Cl)nc4)n3)cc2c1	/	+	/	-10	1	-18
CC1(C)CC(=O)C2=C(C1)OC(N)=C(C#N)C2C#Cc1ccccc1 (stereo unspecified)	-1	i	-4	5	4	2
COc1cccc(NC(=O)Cn2c3ccc(F)cc3c3nc4n(c(=O)c32)CCCS4)c1	6.5*	i	1	-13	6	-1
CC1CN(C(=O)N2c3ccccc3Sc3ccccc32)C(C)CC1=O (stereo unspecified)	-2	i	1	2	-3	-1
CCc1nc(SCC(=O)OC)c2c3c(sc2n1)COC(C)(C)C3	-3	i	1	-1	3	-21
CCOC(=O)C1CCCN(C2=C(NS(=O)(=O)c3ccc(Br)cc3)C(=O)c3ccccc3C2=O)C1 (stereo unspecified)	1	i	8.2*	1	-10	10
O=C(NCc1ccncc1)[C@@H]1CCCN1C(=O)[C@H]1CCCN1C(=O)c1ccccc1	/	i	/	/	/	/
CN(C)c1nc(N)nc(Cn2ccnc2)n1	-3	i	8.8*	-2	0	?
Fc1ccc(-c2n[nH]c(=S)n2-c2ccc3c(c2)OCCO3)cc1	0	i	9.2*	-5	-3	6
Cc1sc2ncn3c(C)nnc3c2c1C	-1	i	10.0*	5	3	-6
COc1cc2oc(=O)cc(CN3CCN(C(C)=O)CC3)c2cc1Cl	/	i	/	/	/	/
COc1cccc2c1NC(C(=O)O)C1CC=CC21 (stereo unspecified)	2	i	9.5*	-12	-5	-3
O=C(NCCNCCO)c1c(O)c2cccc3c2n(c1=O)CCC3	-2	i	10.0*	-3	0	13
